The full list was thinned out, with hits kept by preference.
IDH1 R132H inh = IDH1 R132H (human) inhibition; O75874; IDH1 R132H reductase, diaphorase/resazurin fluorescence, 60 min; inhibition, % at 10 µM; 70,000 tested, 0.18% active; AID 624101; in the data active = inhibition above about 34%; inconclusive = no clear call, values can overlap the other calls; inactive = below about 11%;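 also: 0% = DMSO and 100% = no enzyme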
Target sequence (O75874 whole entry R132H): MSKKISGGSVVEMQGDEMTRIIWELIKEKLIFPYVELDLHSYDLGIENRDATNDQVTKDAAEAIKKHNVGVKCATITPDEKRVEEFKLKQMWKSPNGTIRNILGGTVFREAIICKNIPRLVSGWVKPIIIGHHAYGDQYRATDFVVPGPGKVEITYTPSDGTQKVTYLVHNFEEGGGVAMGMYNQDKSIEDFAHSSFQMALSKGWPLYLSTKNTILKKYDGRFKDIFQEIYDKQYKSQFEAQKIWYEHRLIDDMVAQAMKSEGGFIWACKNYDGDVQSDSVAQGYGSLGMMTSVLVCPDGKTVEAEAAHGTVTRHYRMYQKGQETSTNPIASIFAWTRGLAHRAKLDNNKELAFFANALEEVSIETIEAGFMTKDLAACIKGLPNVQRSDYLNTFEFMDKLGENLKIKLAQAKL
T cruzi growth-1 = inhibitors of T. cruzi proliferation; inhibition, % at 8.34 µM; T. cruzi beta-gal in NIH3T3, GalScreen luminescence, 90 h; 77,000 tested, 5.9% active;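 active = mean inhibition above about 93%, with at least 55% of replicates each passing it, limit read from the data, passing the limit was not always enough; inconclusive = only one of those two conditions holds; inactive = neither condition holds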
KDM4C inh = KDM4C (human) demethylase inhibition; Q9H3R0; inhibition, % at 12.5 µM; AID 720574; 96,000 tested, 0.15% active; GST-KDM4C 2-372, H3K9me3 peptide, LANCE TR-FRET;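 active = mean replicate inhibition above about 25%, with at least 55% of replicates also reaching it, limit read from the data, passing the limit was not always enough; inconclusive = only one of those two conditions met; inactive = neither condition met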
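Compound: one test concentration per compound; Material: GST-GASC-1 enzyme fragment 2-372; Amount: GASC-1 enzyme at 10 nM final in reaction; Also added: H3K9me3 peptide substrate, Fe(II), 2-oxoglutarate; Technique: LANCE TR-FRET; Times: 30 min demethylation and 1 h detection at room temperature.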
T cruzi growth-2 = blocks T. cruzi growth in NIH3T3 host cells; shares compounds with T cruzi growth-1; T. cruzi beta-gal in NIH3T3, GalScreen luminescence, 90 h; inhibition, % at 8.35 µM; 5,600 tested, 72% active;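 active = mean replicate inhibition above about 95% and at least 55% of replicates individually reaching it, limit read from the data; inconclusive = only one of the two criteria is met; inactive = neither criterion is met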
T cruzi growth-3 = blocks T. cruzi growth in NIH3T3 host cells; shares compounds with T cruzi growth-1; T. cruzi beta-gal in NIH3T3, GalScreen luminescence, 90 h; inhibition, % at 2.09 µM; 5,600 tested, 21% active;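 active = mean inhibition above about 95%, with at least 55% of replicates also reaching it, limit read from the data; inconclusive = meets just one of the two conditions; inactive = meets neither condition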;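 also: plate controls were neutral control median for no effect and positive control median for full effect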
3T3 cytotox = kills mouse NIH/3T3 fibroblasts. shares compounds with T cruzi growth-1. NIH/3T3 viability, CellTiter-Glo ATP luminescence, 90 h. cytotoxicity (signal decrease), % at 8.35 µM. 5,600 tested, 14% active. AID 651742;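 active = mean signal decrease across replicates above about 35% based on untreated-well scatter, with enough replicates individually passing, limit read from the data; inconclusive = no rule stated though some were filed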;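 also: 0% = median of neutral control wells and 100% = median of positive control wells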
3T3 cytotox 2 = kills mouse NIH/3T3 fibroblasts. 5,600 tested, 56% active. NIH/3T3 viability, CellTiter-Glo ATP luminescence, 90 h. shares compounds with T cruzi growth-1. inhibition, % at 24.9 µM;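 active = mean loss of cell viability signal at or above a set limit, and enough replicates individually reaching it; inconclusive = meets only the mean limit or only the replicate share; inactive = meets neither condition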;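 also: 0% = median of neutral control wells and 100% = median of positive control wells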
* marks the source's active call; other numbers are inactive results; u = inconclusive; x = no result given.

SMILES	IDH1 R132H inh	T cruzi growth-1	KDM4C inh	T cruzi growth-2	T cruzi growth-3	3T3 cytotox	3T3 cytotox 2
COc1ccc(CCNC(=S)Nc2c(C)nn(C)c2C)cc1OC	0.2	x	x	x	x	x	x
CO[C@H]1CN(C)C(=O)c2ccc(NS(=O)(=O)c3cccc(Cl)c3)cc2OC[C@@H](C)NC[C@@H]1C	-0.1	97.5*	-0.3	80.1	12.7	0.4	-14.8
COCC(=O)NC[C@H]1N[C@H](CO)[C@H]1c1ccc(-c2ccccc2F)cc1	x	15.2	1.9	x	x	x	x
CN(C)C(=O)c1ccc(-c2ccc3c(c2)[C@H]2[C@H](CCN2C(=O)C2CCCCC2)[C@@H](CO)N3C)cc1	x	x	5.0	x	x	x	x
COc1ccc(S(=O)(=O)N(C)CC(=O)Nc2cc(Cl)c(Cl)cc2Cl)cc1	-0.1	x	x	x	x	x	x
Cc1noc(C)c1S(=O)(=O)Nc1ccc2c(c1)CC(=O)N([C@@H](C)CO)C[C@@H](C)[C@H](CN(C)Cc1ccc(Oc3ccccc3)cc1)O2	0.2	u	2.4	108.8*	88.6	-25.3	103.8*
CC(C)Oc1ccc(NC(=O)CCN2C(=O)c3ccccc3C2=O)cc1	0.5	x	x	x	x	x	x
C[C@H]1CN([C@@H](C)CO)C(=O)Cc2cc(NC(=O)c3ccncc3)ccc2O[C@@H]1CN(C)Cc1ccc(Oc2ccccc2)cc1	0.1	84.9	-0.9	x	x	x	x
CCOc1ccccc1NC(=O)c1ccsc1NC(=O)c1ccoc1C	0.0	x	x	x	x	x	x
COc1ccc(NC(=O)N(C)C[C@@H]2OCCCC[C@H](C)Oc3ccc(NC(=O)Nc4ccc5c(c4)OCO5)cc3C(=O)N([C@@H](C)CO)C[C@@H]2C)cc1	-4.8	43.8	-2.4	x	x	x	x
OC[C@@H]1Nc2ccc(C#Cc3ccc(F)cc3)cc2[C@H]2[C@@H]1CCN2Cc1nccs1	x	104.1*	1.6	98.4*	105.3*	36.8*	104.6*
OC[C@@H]1[C@@H](c2ccc(-c3ccccc3F)cc2)[C@H]2CN(Cc3ccncc3)CCCCN12	x	103.8*	3.4	83.1	48.4	29.4	81.5*
COc1ccccc1CNC(=O)C[C@H]1CC[C@@H]2[C@H](COC[C@@H](O)CN2Cc2cccc(-c3ccncc3)c2)O1	x	u	0.5	95.6*	93.2	29.2	58.8*
COC(=O)c1ccccc1NC(=O)CSc1nnc(-c2ccccc2O)n1-c1ccccc1	0.3	x	x	x	x	x	x
COc1ccccc1C#Cc1ccc([C@H]2[C@H](CO)N3CCCCN(S(C)(=O)=O)C[C@@H]23)cc1	x	u	-0.8	105.9*	73.9	38.5*	69.8*
O=[N+]([O-])c1ccc(S(=O)(=O)NCc2cccnc2)cc1	-0.1	x	x	x	x	x	x
C/C=C/c1cnc2c(c1)C(=O)N([C@H](C)CO)C[C@H](C)[C@H](CN(C)C(=O)Nc1ccccc1F)O2	0.6	19.3	0.5	x	x	x	x
CC(C)CC#Cc1ccc2c(c1)O[C@H](CN(C)S(=O)(=O)c1cccc(F)c1)[C@@H](C)CN([C@H](C)CO)S2(=O)=O	0.3	118.5*	6.5	100.6*	106.8*	32.3	60.8*
N#C[C@H]1[C@@H](c2ccc(C3=CCCCC3)cc2)[C@@H](CO)N1C(=O)Nc1ccccc1F	-0.8	68.7	0.8	x	x	x	x
Cc1ccccc1-c1ccc([C@H]2[C@H]3CN(C(=O)c4cccnc4)CCCCN3[C@H]2CO)cc1	x	36.3	-0.1	x	x	x	x
C[C@H](CO)N1C[C@H](C)[C@H](CN(C)C(=O)[C@H](Cc2ccccc2)N(C)C)OCc2ccccc2-c2c(n(C)c3ccccc23)C1=O	0.1	u	-0.5	88.2	35.0	15.9	u
COC(=O)c1cc2cc(O)c(-c3c(O)cc4cc(C(=O)OC)oc(=O)c4c3O)c(O)c2c(=O)o1	-0.1	x	x	x	x	x	x
COC(=O)c1ccccc1NC(=O)C(C)Oc1ccc2c(C)cc(=O)oc2c1 (stereo unspecified)	0.5	x	x	x	x	x	x
C[C@@H]1CN([C@@H](C)CO)C(=O)c2cc(N(C)C)ccc2O[C@@H]1CN(C)Cc1ccc(C(=O)Nc2ccccc2N)cc1	x	104.3*	x	-9.0	-8.3	4.8	-11.3
Cc1cccc(S(=O)(=O)N(C)C[C@@H]2OCc3ccccc3-c3c(n(C)c4ccccc34)C(=O)N([C@@H](C)CO)C[C@H]2C)c1	x	65.2	-0.9	x	x	x	x
SMILES	IDH1 R132H inh	T cruzi growth-1	KDM4C inh	T cruzi growth-2	T cruzi growth-3	3T3 cytotox	3T3 cytotox 2
CN(C)CC#Cc1ccc([C@@H]2[C@@H](CO)N3CCCCN(C(=O)Nc4cc(F)ccc4F)C[C@@H]23)cc1	x	106.4*	4.8	101.1*	34.5	-17.4	45.3*
O=C(NC[C@H]1N[C@H](CO)[C@@H]1c1ccc(-c2ccccc2F)cc1)c1ccccc1	x	u	-1.2	95.7*	11.2	1.8	105.3*
Cc1cc(N(CC(=O)Nc2cc(Cl)ccc2Cl)S(C)(=O)=O)ccc1Br	-0.2	x	x	x	x	x	x
C[C@H]1CN([C@@H](C)CO)C(=O)c2cc(NC(=O)Cc3ccccc3)ccc2O[C@H]1CN(C)Cc1ccc(C(=O)Nc2ccccc2N)cc1	3.7	u	-1.4	78.1	35.8	6.6	u
Cc1cc(C)n(-c2nc3ccc([N+](=O)[O-])cc3nc2-n2nc(C)cc2C)n1	0.2	x	x	x	x	x	x
CN(Cc1nc(-c2ccccc2)no1)S(=O)(=O)c1ccc(Br)cc1	-0.6	x	x	x	x	x	x
CN1c2ccc(-c3ccccc3F)cc2[C@@H]2[C@@H](CCN2C(=O)Nc2ccc(F)cc2)[C@@H]1CO	x	107.0*	0.1	103.6*	101.4*	13.8	43.4*
C[C@@H]1CN([C@H](C)CO)C(=O)Cc2cc(NC(=O)Nc3ccccc3)ccc2O[C@H]1CN(C)Cc1ccncc1	9.5	98.3*	-0.6	-14.2	8.2	3.6	-7.7
C[C@H]1CN([C@@H](C)CO)C(=O)c2cc(NC(=O)NC3CCCCC3)ccc2O[C@@H]1CN(C)Cc1ccc2c(c1)OCO2	1.1	-23.1	0.0	x	x	x	x
C[C@H](CO)N1C[C@H](C)[C@@H](CN(C)C(=O)c2ccccc2)OCCCC[C@H](C)Oc2ccc(NC(=O)Nc3ccc(C(F)(F)F)cc3)cc2C1=O	x	-56.3	0.6	x	x	x	x
C[C@@H]1CN([C@H](C)CO)S(=O)(=O)c2ccc(C#Cc3ccncc3)cc2O[C@@H]1CN(C)C(=O)C1CC1	-4.6	80.1	1.2	x	x	x	x
C[C@@H]1CCCCO[C@H](CN(C)Cc2ccc3c(c2)OCO3)[C@@H](C)CN([C@H](C)CO)C(=O)c2cc(NC(=O)Nc3ccc(F)cc3)ccc2O1	x	98.2*	-0.6	111.8*	-2.0	-5.5	9.3
COc1ccc(OC)c(C(=O)CSc2nnc(-c3ccncc3)n2-c2ccc(C)cc2)c1	0.1	x	x	x	x	x	x
